Measured values from ChEMBL document CHEMBL1155222, “Synthesis and anticancer activity of N-bis(trifluoromethyl)alkyl-N'-thiazolyl and N-bis(trifluoromethyl)alkyl-N'-benzothiazolyl ureas” (2009).

Assays:
Type in all cases: functional
[1] = tested on: NCI-H522; test: Anticancer activity against human NCI-H522 cells after 48 hrs by sulforhodamine B assay; details: NCI-H522, 48 h
Method in brief: (§1)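 NCI 60-cell-line screen. Cells grown in RPMI 1640 with 5% FBS and 2 mM L-glutamine, plated at 5000–40,000 cells/well, and preincubated 24 h at 37 °C under 5% CO2. Compounds were taken from DMSO stocks and tested at five final concentrations, 10^-4 to 10^-8 M, for 48 h. Cells were TCA-fixed, stained with 0.4% SRB, and read at 515 nm. GI50, TGI and LC50 were derived as log molar values.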

[2] = tested on: HOP-92; test: Anticancer activity against human HOP92 cells after 48 hrs by sulforhodamine B assay; details: HOP-92, 48 h; method in brief: as §1
[3] = tested on: CAKI-1; test: Anticancer activity against human Caki1 cells after 48 hrs by sulforhodamine B assay; details: CAKI-1, 48 h; method in brief: as §1
[4] = tested on: KM12; test: Anticancer activity against human KM12 cells after 48 hrs by sulforhodamine B assay; details: KM12, 48 h; method in brief: as §1
[5] = tested on: RXF 393; test: Anticancer activity against human RXF393 cells after 48 hrs by sulforhodamine B assay; details: RXF 393, 48 h; method in brief: as §1
[6] = tested on: SW-620; test: Anticancer activity against human SW620 cells after 48 hrs by sulforhodamine B assay; details: SW-620, 48 h
Method in brief: (§2)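 NCI 60-cell-line panel; cells grown in RPMI 1640 with 5% FBS and 2 mM L-glutamine, plated at 5000–40,000 cells/well and preincubated 24 h at 37 °C, 5% CO2. Compounds came from DMSO stocks diluted in medium with gentamicin and were tested at five final concentrations, 10^-4 to 10^-8 M, for 48 h. Cells were fixed with TCA, stained with SRB and read at 515 nm. GI50, TGI and LC50 were derived as log molar values.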

[7] = tested on: HCC 2998; test: Anticancer activity against human HCC2998 cells after 48 hrs by sulforhodamine B assay; details: HCC 2998, 48 h; method in brief: as §1
[8] = tested on: NCI-H322M; test: Anticancer activity against human NCI-H322M cells after 48 hrs by sulforhodamine B assay; method in brief: as §1
[9] = tested on: PC-3; test: Anticancer activity against human PC3 cells after 48 hrs by sulforhodamine B assay; details: PC-3, 48 h; method in brief: as §1
[10] = tested on: M14; test: Anticancer activity against human M14 cells after 48 hrs by sulforhodamine B assay; details: M14, 48 h; method in brief: as §1
[11] = tested on: SF-295; test: Anticancer activity against human SF295 cells after 48 hrs by sulforhodamine B assay; details: SF-295, 48 h; method in brief: as §1
[12] = tested on: OVCAR-3; test: Anticancer activity against human OVCAR-3 cells after 48 hrs by sulforhodamine B assay; details: OVCAR-3, 48 h; method in brief: as §1
[13] = tested on: SF-539; test: Anticancer activity against human SF539 cells after 48 hrs by sulforhodamine B assay; details: SF-539, 48 h; method in brief: as §1
[14] = tested on: IGROV-1; test: Anticancer activity against human IGROV1 cells after 48 hrs by sulforhodamine B assay; details: IGROV-1, 48 h; method in brief: as §1
[15] = tested on: CCRF-CEM; test: Anticancer activity against human CCRF-CEM cells after 48 hrs by sulforhodamine B assay; method in brief: as §1
[16] = tested on: SK-OV-3; test: Anticancer activity against human SKOV3 cells after 48 hrs by sulforhodamine B assay; details: SK-OV-3, 48 h; method in brief: as §1
[17] = tested on: SR; test: Anticancer activity against human SR cells after 48 hrs by sulforhodamine B assay; method in brief: as §2
[18] = tested on: HCT-116; test: Anticancer activity against human HCT116 cells after 48 hrs by sulforhodamine B assay; details: HCT-116, 48 h; method in brief: as §1
[19] = tested on: SK-MEL-2; test: Anticancer activity against human SK-MEL-2 cells after 48 hrs by sulforhodamine B assay; details: SK-MEL-2, 48 h; method in brief: as §1
[20] = tested on: NCI/ADR-RES; test: Anticancer activity against human NCI/ADR-RES cells after 48 hrs by sulforhodamine B assay; method in brief: as §1
[21] = tested on: UACC-257; test: Anticancer activity against human UACC257 cells after 48 hrs by sulforhodamine B assay; details: UACC-257, 48 h; method in brief: as §2
[22] = tested on: SNB-75; test: Anticancer activity against human SNB75 cells after 48 hrs by sulforhodamine B assay; details: SNB-75, 48 h; method in brief: as §2
[23] = tested on: U-251; test: Anticancer activity against human U251 cells after 48 hrs by sulforhodamine B assay; details: U-251, 48 h; method in brief: as §2
[24] = tested on: A549; test: Anticancer activity against human A549 cells after 48 hrs by sulforhodamine B assay; details: A549, 48 h; method in brief: as §1
[25] = tested on: TK-10; test: Anticancer activity against human TK10 cells after 48 hrs by sulforhodamine B assay; details: TK-10, 48 h; method in brief: as §2
[26] = tested on: SN12C; test: Anticancer activity against human SN12C cells after 48 hrs by sulforhodamine B assay; method in brief: as §2
[27] = tested on: OVCAR-5; test: Anticancer activity against human OVCAR5 cells after 48 hrs by sulforhodamine B assay; details: OVCAR-5, 48 h; method in brief: as §1
[28] = tested on: LOX IMVI; test: Anticancer activity against human LOXIMVI cells after 48 hrs by sulforhodamine B assay; method in brief: as §1
[29] = tested on: T47D; test: Anticancer activity against human T47D cells after 48 hrs by sulforhodamine B assay; method in brief: as §2
[30] = tested on: OVCAR-4; test: Anticancer activity against human OVCAR4 cells after 48 hrs by sulforhodamine B assay; details: OVCAR-4, 48 h; method in brief: as §1
[31] = tested on: HCT-15; test: Anticancer activity against human HCT15 cells after 48 hrs by sulforhodamine B assay; details: HCT-15, 48 h; method in brief: as §1
[32] = tested on: 786-0; test: Anticancer activity against human 786-0 cells after 48 hrs by sulforhodamine B assay; details: 786-0, 48 h; method in brief: as §1
[33] = tested on: UO-31; test: Anticancer activity against human UO31 cells after 48 hrs by sulforhodamine B assay; details: UO-31, 48 h; method in brief: as §2
[34] = tested on: SK-MEL-28; test: Anticancer activity against human SK-MEL-28 cells after 48 hrs by sulforhodamine B assay; details: SK-MEL-28, 48 h; method in brief: as §1
[35] = tested on: HT-29; test: Anticancer activity against human HT-29 cells after 48 hrs by sulforhodamine B assay; details: HT-29, 48 h; method in brief: as §1
[36] = tested on: OVCAR-8; test: Anticancer activity against human OVCAR8 cells after 48 hrs by sulforhodamine B assay; details: OVCAR-8, 48 h; method in brief: as §1
[37] = tested on: ACHN; test: Anticancer activity against human ACHN cells after 48 hrs by sulforhodamine B assay; method in brief: as §1
[38] = tested on: EKVX; test: Anticancer activity against human EKVX cells after 48 hrs by sulforhodamine B assay; method in brief: as §1
[39] = tested on: A498; test: Anticancer activity against human A498 cells after 48 hrs by sulforhodamine B assay; details: A498, 48 h; method in brief: as §1
[40] = tested on: HOP-62; test: Anticancer activity against human HOP62 cells after 48 hrs by sulforhodamine B assay; details: HOP-62, 48 h; method in brief: as §1
[41] = tested on: SK-MEL-5; test: Anticancer activity against human SK-MEL-5 cells after 48 hrs by sulforhodamine B assay; details: SK-MEL-5, 48 h; method in brief: as §1
[42] = tested on: UACC-62; test: Anticancer activity against human UACC62 cells after 48 hrs by sulforhodamine B assay; details: UACC-62, 48 h; method in brief: as §2
[43] = tested on: COLO 205; test: Anticancer activity against human COLO205 cells after 48 hrs by sulforhodamine B assay; details: COLO 205, 48 h; method in brief: as §1
[44] = Anticancer activity against human Hs 578T cells after 48 hrs by sulforhodamine B assay; method in brief: as §1

O=c1[nH]cc(F)c(=O)[nH]1 [FLUOROURACIL] gave a GI50 [1] of 7240 nM, a GI50 [2] of 77600 nM and a GI50 [3] of 72.4 nM. For the same compound, the GI50 [4] was 214 nM, the GI50 [5] was 2630 nM and the GI50 [6] was 933 nM. The GI50 [7] was 52.5 nM, the GI50 [8] was 178 nM and the GI50 [9] was 2340 nM. It also gave a GI50 [10] of 977 nM, a GI50 [11] of 229 nM and a GI50 [12] of 15.8 nM. It also gave a GI50 [13] of 63.1 nM, a GI50 [14] of 1230 nM and a GI50 [15] of 9770 nM. The GI50 [16] was 21900 nM, the GI50 [17] was 24 nM and the GI50 [18] was 229 nM. The GI50 [19] was 56200 nM, the GI50 [20] was 316 nM and the GI50 [21] was 3550 nM. For the same compound, the GI50 [22] was 79400 nM, the GI50 [23] was 912 nM and the GI50 [24] was 191 nM. The GI50 [25] was 1120 nM, the GI50 [26] was 501 nM and the GI50 [27] was 11000 nM. It also gave a GI50 [28] of 245 nM, a GI50 [29] of 8130 nM and a GI50 [30] of 4470 nM. It also gave a GI50 [31] of 110 nM, a GI50 [32] of 724 nM and a GI50 [33] of 1410 nM. It also gave a GI50 [34] of 1020 nM, a GI50 [35] of 178 nM and a GI50 [36] of 1740 nM. The GI50 [37] was 295 nM, the GI50 [38] was 61700 nM and the GI50 [39] was 398 nM. The GI50 [40] was 398 nM, the GI50 [41] was 468 nM and the GI50 [42] was 525 nM. It also gave a GI50 [43] of 158 nM and a GI50 [44] of 9770 nM.
